Compound activity deposited in PubChem by Johns Hopkins Ion Channel Center.
Shown are actives, neighbours in structure and some others; about 3.7% of the full set was active somewhere.
KCNK3 inh – human KCNK3 channel inhibition, primary screen. B-score at 10 µM. actives 0.84% (n = 340,000). AID 602410. CHO-KCNK3 thallium flux, FluxOR fluorescence; hits give low values. O14649;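 active means B-score under library mean minus 4 SD, starting fluorescence ratio at most library mean plus 5 SD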;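 further: more negative B-score means stronger inhibition of thallium flux through KCNK3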
Target sequence (O14649 whole entry, looked up): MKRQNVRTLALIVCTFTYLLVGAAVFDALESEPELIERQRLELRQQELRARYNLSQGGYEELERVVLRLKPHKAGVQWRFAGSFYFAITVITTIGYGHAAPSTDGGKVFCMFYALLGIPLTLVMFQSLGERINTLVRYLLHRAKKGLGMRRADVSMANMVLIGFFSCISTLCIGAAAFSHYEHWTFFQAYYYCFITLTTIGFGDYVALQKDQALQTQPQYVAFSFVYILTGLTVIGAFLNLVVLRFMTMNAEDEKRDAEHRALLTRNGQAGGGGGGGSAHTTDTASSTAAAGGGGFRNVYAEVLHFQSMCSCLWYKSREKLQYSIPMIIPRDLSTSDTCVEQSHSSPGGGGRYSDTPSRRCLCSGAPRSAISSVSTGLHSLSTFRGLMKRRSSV
hERG rescue – shields human hERG channel from block by proarrhythmic agents. CHO-hERG, FluxOR thallium flux, dofetilide IC70 present. activation (rescue from dofetilide block), less the hit threshold, % at 10 µM. actives 0.51% (n = 310,000);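 active means activation above the mean of controls blocked by dofetilide plus 5 SD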;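 further: thallium influx through hERG after potassium depolarization seen as dye fluorescence rise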
KCNQ1 act – human KCNQ1 channel potentiation or activation. CHO-K1 KCNQ1, thallium flux FluxOR fluorescence; hits give high values. B-score at 10 µM. actives 0.35% (n = 310,000);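 active means fluorescence ratio B-score, a plate-corrected score, at least three library SD, with initial intensity B-score within 5 SD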
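Assay system: stable KCNQ1 CHO-K1 line; medium: assay buffer, equal DMSO in all wells; timing: 90 min dye loading and 20 min compound exposure, both at room temperature; technique: kinetic FluxOR thallium fluorescence, 10-s 1-Hz baseline, 110-s post-stimulus read; read-out basis: B score of baseline-normalized fluorescence ratio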
Kir21 block – inhibitors of mouse Kir2.1 inward-rectifier potassium channel | P35561 | AID 1672 | actives 0.85% (n = 310,000) | HEK293-Kir2.1, FluxOR thallium flux fluorescence; hits give low values | B-score at 10 µM;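 active means fluorescence ratio B-score at or below minus 3 SD of library scores, with starting-brightness B-score within 2 SD, cut at about -4.2 in these data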;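 further: channel flux triggered by added potassium and thallium sulfate stimulus; B-score of peak minus minimum fluorescence over baseline after thallium stimulus; more negative B-score means stronger Kir2.1 block with less thallium influx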
KCNQ1 block – inhibitors of human KCNQ1 potassium channel; actives 1.3% (n = 310,000); AID 2642; B-score at 10 µM; CHO-K1 KCNQ1, FluxOR thallium flux fluorescence; hits give high values;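 active means compounds whose thallium flux B-score, printed positive for inhibition, exceeds three library SD while starting fluorescence stays within three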;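 further: channel opened by potassium depolarization with thallium stimulus after 20 min compound exposure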
KCNK9 block – inhibitors of human KCNK9 two-pore domain potassium channel; B-score at 10 µM; AID 488922; Q9NPC2; actives 1.2% (n = 310,000); HEK293 KCNK9, FluxOR thallium flux fluorescence; hits give low values;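 active means ratio B-score over 3 SD below the library mean, with starting fluorescence within 5 SD of its mean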;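 further: negative B-score means less thallium flux so channel inhibition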
KCNK9 block conf – confirmation of human KCNK9 potassium channel inhibitors. shares compounds with KCNK9 block. AID 492992. inhibition, % at 10 µM. actives 43% (n = 4,900). HEK293 KCNK9 cells, FluxOR thallium flux fluorescence;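 active means thallium signal inhibited by more than 5 SD of the compound-free buffer control wells, on both duplicate plates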;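 further: 0% = assay buffer control wells without compound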
Kir21 sel – selectivity of KCNK9 modulators against mouse Kir2.1 | Kir2.1 cells, FluxOR thallium flux fluorescence | shares compounds with KCNK9 block | AID 492993 | actives 4% (n = 4,900) | inhibition, % at 10 µM;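 active means thallium signal drop more than 5 SD beyond the mean of the no-compound control wells, seen in both duplicate plates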;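 further: signal is fluorescence rise after thallium addition divided by baseline fluorescence; plate controls were assay buffer only for no effect and full block by chlorpromazine control for full effect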
KCNK9 uninduced – second counter-screen for KCNK9 modulators: effect in non-induced cells; shares compounds with KCNK9 block; non-induced KCNK9-HEK293, FluxOR thallium flux; inhibition, % at 10 µM; actives 40% (n = 4,900); AID 492997;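 active means thallium signal drop beyond 5 SD of the untreated control mean, on both duplicate plates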;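 further: plate controls were buffer only IC0 wells for no effect and SID17386958 at its maximal inhibitory level for full effect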
Starred values were filed as active, the others as inactive; i = inactive; . = no result given.

SMILES	KCNK3 inh	hERG rescue	KCNQ1 act	Kir21 block	KCNQ1 block	KCNK9 block	KCNK9 block conf	Kir21 sel	KCNK9 uninduced
COCCNC(=O)Cn1cnc2sc(C)c(S(=O)(=O)N3CCC(C)CC3)c2c1=O	i	-9	i	0.58	i	i	.	.	.
CC(/C=N/NC(=O)CSc1ccccn1)=C\c1ccc(C(C)C)cc1	i	-13	i	0.07	i	-13*	59%*	i	37%*
COc1ccc(CN2C(=O)c3cccnc3C2=O)cc1S(=O)(=O)NC(C)C	i	2	i	1.2	i	i	.	.	.
O=C(NCC(=O)N1CCCC(C(F)(F)F)C1)c1ccco1 (centres undefined)	i	.	.	.	.	.	.	.	.
COCC1CCN(C(=O)c2cc(COc3ccc4c(c3)CCCC4)on2)C1 (centres undefined)	i	-13	i	0.39	i	i	i	i	i
COc1cccc(-c2ccc(C#N)c(OC(=O)c3c(Cl)cccc3Cl)n2)c1	i	-6	i	-1.2	i	-10*	38%*	i	28%*
Cc1cc(O)ccc1Nc1nc(-c2sc(N)nc2C)cs1	i	-16	i	-1.7	i	i	.	.	.
CCOc1cc(/C=N/NC(=O)CN2CCCCC2)ccc1OCc1ccccc1	i	-10	i	-2	i	i	.	.	.
O=C(COc1ccccc1Cl)NCCNC(=O)c1ccco1	i	-8	i	0.5	i	i	.	.	.
Cc1ccc(Cc2nnc3n(-c4cccc(C)c4)nc(C(=O)c4ccccc4)n3c2=O)cc1	i	-10	i	0.16	i	i	i	i	i
O=C(CSc1nc(-c2ccccc2Cl)ns1)c1ccc(Cl)cc1	i	1	i	-1.2	i	-12*	46%*	i	43%*
Clc1ccc(CN2CCN(c3ncnc4scc(-c5cccs5)c34)CC2)cc1	i	-23	i	-0.87	7*	-13*	34%*	i	i
CC(=O)c1ccc(S(=O)(=O)NCc2ccc(C(=O)NCC(c3ccccc3)N(C)C)cc2)cc1 (centres undefined)	i	-10	i	-1.7	i	i	.	.	.
O=S(=O)(NCC(c1ccco1)N1CCN(c2ccccc2F)CC1)c1ccc2c(c1)OCCO2 (centres undefined)	i	-10	i	-1.3	i	i	.	.	.
CSc1ccc(C(=O)C2CCCN(C(=O)c3csc(C(C)=O)c3)C2)cc1 (centres undefined)	i	-9	i	-0.07	i	i	.	.	.
Cc1c(C)c2ccc(OCC(=O)NCCCN3CCCC3=O)cc2oc1=O	i	-8	i	-0.18	i	i	.	.	.
Cc1ccc(SCc2cc(=O)[nH]c(/N=C(\N)Nc3ccc(C)c(C)c3)n2)cc1	i	-9	i	-0.11	i	i	i	i	i
Clc1ccccc1OCCN1CCCCC1	i	-3	i	0.04	i	i	.	.	.
CC(NC(=O)/C(C#N)=C/c1ccc(C(=O)O)cc1)c1ccccc1 (centres undefined)	i	-12	i	0.01	i	i	i	i	i
O=C(NNC(=S)Nc1cccc(C(F)(F)F)c1)c1ccc(Cl)cc1Cl	i	-7	i	-0.61	8*	i	i	i	i
c1cncc(CSc2nnc(-c3cccnc3)n2Cc2ccco2)c1	.	-11	i	-1.6	i	i	.	.	.
COc1cccc(/C=N/NC(=O)c2nc(-c3ccccc3)cc(-c3ccccc3)n2)c1	i	-20	i	-0.2	i	-8.5*	34%*	i	i
CN(C(=O)c1cc(COc2ccc(F)cc2Cl)on1)C1CCCc2ccccc21 (centres undefined)	i	-9	i	0.03	i	i	i	i	24%*
CN(Cc1ccccc1)C(=O)COC(=O)CCC(=O)c1ccc(Cl)cc1	i	.	.	.	.	.	.	.	.
COC(=O)c1ccccc1NC(=O)C12CC3CC(C1)CC(n1cnc(Cl)n1)(C3)C2	i	-17	i	0.95	i	i	i	i	i
SMILES	KCNK3 inh	hERG rescue	KCNQ1 act	Kir21 block	KCNQ1 block	KCNK9 block	KCNK9 block conf	Kir21 sel	KCNK9 uninduced
COc1ccc(-c2nc(CC(=O)Nc3cccc(S(=O)(=O)NC4=NCCC4)c3)cs2)cc1	i	.	.	.	.	.	.	.	.
Cc1ccc(CN2CCN(Cc3nc4ccccc4nc3C)CC2CCO)cc1 (centres undefined)	i	-12	i	0.15	i	i	.	.	.
CCC(c1nnnn1Cc1cccs1)N1CCN(c2nc3ccccc3s2)CC1 (centres undefined)	i	-11	i	-0.73	i	-11*	30%*	i	i
Cc1cccc(NC(=O)C2CCCN2S(=O)(=O)c2ccc(Cl)cc2)n1 (centres undefined)	i	-14	i	0.34	i	i	.	.	.
O=C1CN(S(=O)(=O)c2cc(C(F)(F)F)ccc2Cl)CCN1	i	.	.	.	.	.	.	.	.
CCOC(=O)c1ccc(N=c2sc(C(=O)OC)cc(=O)n2Cc2ccco2)cc1	i	-7	i	0.88	i	i	i	i	38%*
Cc1ccc(C2(c3noc(CN4CCC(c5ccncc5)CC4)n3)CCCC2)cc1	i	-22	i	0	i	i	i	i	i
Cc1ccc(SCC(=O)NC(=O)c2ccc(S(=O)(=O)N(C)C)cc2)cc1C	i	-8	i	-1.4	i	i	.	.	.
O=S(=O)(c1cccc(F)c1)N1CCN(c2ncnc3scc(-c4ccc(F)cc4)c23)CC1	i	-15	i	1.6	i	i	.	.	.
CC(C)C[C@H](NC(=O)c1nc[nH]c1C(=O)NCCCCCN)C(=O)OCc1ccccc1	i	.	.	.	.	.	.	.	.
O=C(O)CC1CCC1CC(=O)O (centres undefined)	i	.	.	.	.	.	.	.	.
CCN1CCN(c2nc(-c3ccccc3)c3ccccc3n2)CC1	i	-18	i	-0.95	i	i	.	.	.
COc1ccc(-c2csc(NC(=O)c3ccc(C(C)(C)C)cc3)c2C(=O)O)cc1	i	-14	i	-1.3	i	i	i	i	i
Cc1ccc(S(=O)(=O)c2nc(S(=O)(=O)c3ccccc3)sc2N2CCN(C)CC2)cc1	i	-13	i	-0.62	i	i	.	.	.
C[C@@H]1CCC(=O)N(CC[C@H](Oc2ccccc2)c2ccccc2)CC1	i	-10	i	-2.9	i	-15*	74%*	i	36%*
